Results as given in ChEMBL document CHEMBL4393735, “Molecular modelling, synthesis, and biological evaluations of a 3,5-disubstituted isoxazole fatty acid analogue as a PPARα-selective agonist” (Bioorg Med Chem, 2019).
Calls of active or inactive are those of the source.

What was measured:
[1] = biological target: T1, Peroxisome proliferator-activated receptor alpha (Homo sapiens) (UniProt Q07869); assay: Agonist activity at PPARalpha in human Huh7 cells assessed as activation of CPT1A mRNA expression at 50 uM measured after 18 hrs by qRT-PCR analysis; assay type: cell-based
T1 sequence (whole entry): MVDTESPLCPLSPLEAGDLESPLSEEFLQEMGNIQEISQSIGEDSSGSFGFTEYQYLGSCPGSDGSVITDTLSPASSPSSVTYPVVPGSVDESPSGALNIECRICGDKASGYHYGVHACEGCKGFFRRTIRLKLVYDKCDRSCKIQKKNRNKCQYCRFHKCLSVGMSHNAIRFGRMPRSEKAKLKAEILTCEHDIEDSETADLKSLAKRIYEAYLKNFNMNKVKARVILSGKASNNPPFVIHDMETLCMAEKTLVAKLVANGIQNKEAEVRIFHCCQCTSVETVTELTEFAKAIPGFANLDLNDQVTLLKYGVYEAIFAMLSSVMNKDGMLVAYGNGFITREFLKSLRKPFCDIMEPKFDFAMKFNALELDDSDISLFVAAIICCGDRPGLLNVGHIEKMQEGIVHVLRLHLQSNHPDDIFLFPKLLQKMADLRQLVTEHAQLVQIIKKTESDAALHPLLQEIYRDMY
Method in brief: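 Treatment for 18 h at 50 μM (or 1 μM for the 1 μM agents), DMSO vehicle. Harvested for qPCR. mRNA normalized to TBP by the comparative threshold method, expressed relative to DMSO control. Two biological replicates run in duplicate, mean ± SEM. Primary hepatocytes came from male C57BL/6N mice aged 7–8 weeks, isolated by portal-vein perfusion and digestion, seeded on collagen I and used on day 2. HuH-7 cells were kept in DMEM with 10% FBS and ITS.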

[2] = system: SGBS; assay: Upregulation of ACSL1 gene expression in human preadipocyte derived from Simpson-Golabi-Behmel syndrome (SGBS) patient at 25 uM measured for 12 days by qRT-PCR analysis; assay type: functional, cell-based
Method in brief: (§1)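 SGBS cells were differentiated with serum-free induction medium containing 25 μM test agent, 2 μM rosiglitazone or 0.1% DMSO from day 0. IBMX and dexamethasone were removed on day 4 and medium was renewed on day 8. RNA was taken on days 0, 4, 8 and 12 for qPCR, normalized to TBP and to day 0. At least three biological replicates in duplicate, two-way ANOVA with Bonferroni.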

[3] = biological target: T2, Peroxisome proliferator-activated receptor gamma (Homo sapiens, UniProt P37231); assay: Agonist activity at full length human FLAG-tagged GAL4-DBD fused PPARgamma LBD (205 to 505 residues) expressed in COS1 cells measured after 18 hrs by dual luciferase reporter gene assay; assay type: cell-based
T2 sequence (P37231 whole entry): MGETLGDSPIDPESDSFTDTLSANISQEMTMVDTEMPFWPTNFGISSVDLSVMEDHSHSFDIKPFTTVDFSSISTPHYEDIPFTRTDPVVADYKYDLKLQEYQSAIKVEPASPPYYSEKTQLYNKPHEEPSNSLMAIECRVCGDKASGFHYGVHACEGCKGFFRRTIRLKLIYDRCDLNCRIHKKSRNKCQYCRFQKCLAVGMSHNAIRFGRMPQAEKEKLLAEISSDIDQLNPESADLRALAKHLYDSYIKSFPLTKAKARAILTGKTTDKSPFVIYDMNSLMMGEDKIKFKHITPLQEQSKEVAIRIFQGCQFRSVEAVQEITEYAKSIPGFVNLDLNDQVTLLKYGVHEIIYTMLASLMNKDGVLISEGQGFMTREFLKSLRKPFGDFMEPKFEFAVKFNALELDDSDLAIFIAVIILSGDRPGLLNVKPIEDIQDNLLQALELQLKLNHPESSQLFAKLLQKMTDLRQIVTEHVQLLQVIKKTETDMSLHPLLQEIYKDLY
Method in brief: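 Dose-response in COS-1 cells transfected with GAL4-DBD–human PPARα or PPARγ LBD, a 5×UAS-SV40 firefly reporter and pRL-CMV. Cells were treated with increasing concentrations in 0.1% DMSO (final) 6 h post-transfection, then for 18 h. Firefly/Renilla ratio, normalized to GAL4-only activity. EC50 was taken from a sigmoidal dose-response fit. At least three independent transfections in quadruplicate.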

[4] = biological target: T3, Oxysterols receptor LXR-beta (Homo sapiens) (UniProt P55055); assay: Agonist activity at full length human GAL4-DBD fused LXRbeta LBD (155 to 461 residues) expressed in COS1 cells at 25 to 50 uM measured after 18 hrs by dual luciferase reporter gene assay; assay type: cell-based
T3 sequence (whole entry): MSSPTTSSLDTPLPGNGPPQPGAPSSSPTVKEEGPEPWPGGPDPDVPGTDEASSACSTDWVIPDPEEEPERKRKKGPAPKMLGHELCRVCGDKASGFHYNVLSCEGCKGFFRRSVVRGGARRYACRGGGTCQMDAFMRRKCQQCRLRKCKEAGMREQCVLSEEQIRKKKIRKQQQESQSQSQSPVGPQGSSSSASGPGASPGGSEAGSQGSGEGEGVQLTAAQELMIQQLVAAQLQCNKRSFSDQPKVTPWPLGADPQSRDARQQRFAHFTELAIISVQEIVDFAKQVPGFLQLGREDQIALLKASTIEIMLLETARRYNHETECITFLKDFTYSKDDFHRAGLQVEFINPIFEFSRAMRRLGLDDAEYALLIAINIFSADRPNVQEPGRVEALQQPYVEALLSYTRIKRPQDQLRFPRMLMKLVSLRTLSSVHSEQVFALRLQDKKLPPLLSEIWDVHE
Method in brief: (§2)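 COS-1 cells were transfected using Lipofectamine 2000 with GAL4-DBD–human NR-LBD plasmid, a 5×UAS-SV40 firefly luciferase reporter and pRL-CMV. After 6 h, cells were treated with 0, 25 or 50 μM in 0.1% DMSO (final) for 18 h. Firefly signal was normalized to Renilla, then to DMSO control and GAL4-only. Three biological replicates in quadruplicate, mean ± SEM, two-way ANOVA with Bonferroni.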

[5] = system: SGBS; assay: Upregulation of ADIPOQ gene expression in human preadipocyte derived from Simpson-Golabi-Behmel syndrome (SGBS) patient at 25 uM measured for 12 days by qRT-PCR analysis; assay type: functional, cell-based; method in brief: as §1
[6] = system: SGBS; assay: Upregulation of ANGPTL4 gene expression in human preadipocyte derived from Simpson-Golabi-Behmel syndrome (SGBS) patient at 25 uM measured for 12 days by qRT-PCR analysis; assay type: functional, cell-based; method in brief: as §1
[7] = system: COS-1; assay: Cytotoxicity against African green monkey COS1 cells assessed as reduction in cell viability at 10^-3 M by LDH release assay relative to control; assay type: cell-based; settings: chlorocebus aethiops, cos-1, 1000 µM
Method in brief: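 COS-1 cells were treated across the same concentration series as the GAL4 dose-response runs. Cytotoxicity was measured as LDH released into medium (absorbance 492/750 nm) and by XTT viability assay (absorbance 450/690 nm). Results expressed relative to control.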

[8] = biological target: T1, Peroxisome proliferator-activated receptor alpha (Homo sapiens); assay: Agonist activity at full length human FLAG-tagged GAL4-DBD fused PPARalpha LBD (168 to 468 residues) expressed in COS1 cells at 25 to 50 uM measured after 18 hrs by dual luciferase reporter gene assay; assay type: cell-based; method in brief: as §2

Activity [1]: Active
EC50 [3]: 2000 µM
Activity [4]: inactive
Activity [8]: Active
SMILES: CCCCCCCc1cc(CCCCCC(=O)O)no1
Activity [2]: Active
Activity [5]: Active
Activity [6]: Active
Activity [7]: 60%
